Test results as given in ChEMBL document CHEMBL4229337, “Design, synthesis and biological evaluation of 1-hydroxy-2-phenyl-4-pyridyl-1H-imidazole derivatives as xanthine oxidase inhibitors” (Eur J Med Chem, 2018).

Experiments:
[1] = biological target: T1, Xanthine dehydrogenase/oxidase (Bos taurus, UniProt P80457); assay: Inhibition of bovine xanthine oxidase assessed as reduction in uric acid formation using xanthine as substrate preincubated for 15 mins followed by substrate addition by spectrophotometric analysis
T1 sequence (P80457 whole entry): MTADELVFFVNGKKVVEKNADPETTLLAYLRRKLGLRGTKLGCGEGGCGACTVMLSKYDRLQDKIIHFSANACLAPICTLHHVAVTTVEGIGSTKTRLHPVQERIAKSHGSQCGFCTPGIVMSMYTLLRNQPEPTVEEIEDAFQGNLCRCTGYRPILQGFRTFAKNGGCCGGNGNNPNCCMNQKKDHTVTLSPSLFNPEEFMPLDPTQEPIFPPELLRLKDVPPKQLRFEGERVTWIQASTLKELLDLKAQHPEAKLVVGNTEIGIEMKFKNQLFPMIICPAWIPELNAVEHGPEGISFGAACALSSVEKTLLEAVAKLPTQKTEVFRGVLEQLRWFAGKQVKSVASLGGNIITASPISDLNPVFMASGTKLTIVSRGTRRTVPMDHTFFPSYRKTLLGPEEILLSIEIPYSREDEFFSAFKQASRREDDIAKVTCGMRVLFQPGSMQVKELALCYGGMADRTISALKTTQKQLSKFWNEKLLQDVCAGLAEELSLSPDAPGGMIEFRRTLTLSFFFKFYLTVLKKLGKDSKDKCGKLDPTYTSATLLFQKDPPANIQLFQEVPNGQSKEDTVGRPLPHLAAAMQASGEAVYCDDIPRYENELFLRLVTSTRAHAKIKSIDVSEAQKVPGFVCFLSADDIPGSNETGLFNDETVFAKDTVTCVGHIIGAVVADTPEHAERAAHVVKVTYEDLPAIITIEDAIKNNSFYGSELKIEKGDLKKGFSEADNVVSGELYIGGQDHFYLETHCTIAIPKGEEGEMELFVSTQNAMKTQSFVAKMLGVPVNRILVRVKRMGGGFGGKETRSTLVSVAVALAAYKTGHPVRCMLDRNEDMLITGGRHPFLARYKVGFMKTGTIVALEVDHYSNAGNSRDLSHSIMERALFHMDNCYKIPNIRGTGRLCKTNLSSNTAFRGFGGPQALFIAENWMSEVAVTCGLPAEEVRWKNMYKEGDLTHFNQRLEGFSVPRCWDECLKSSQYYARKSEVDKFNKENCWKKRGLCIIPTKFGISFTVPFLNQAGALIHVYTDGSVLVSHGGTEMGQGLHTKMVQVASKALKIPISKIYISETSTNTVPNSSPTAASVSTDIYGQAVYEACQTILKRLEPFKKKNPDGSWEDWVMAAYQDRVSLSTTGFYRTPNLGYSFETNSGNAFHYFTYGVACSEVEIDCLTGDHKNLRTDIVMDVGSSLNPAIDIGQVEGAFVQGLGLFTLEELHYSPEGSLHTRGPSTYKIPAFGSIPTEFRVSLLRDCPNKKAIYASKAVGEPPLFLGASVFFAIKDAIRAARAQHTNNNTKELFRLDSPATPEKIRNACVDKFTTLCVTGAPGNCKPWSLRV
Summary of the method: (§1)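 XO (15 U/L) in 0.1 M sodium pyrophosphate buffer pH 8.3 with 0.3 mM Na₂EDTA, preincubated 15 min with test compound; reaction started by adding 64 μM xanthine. Inhibition read as lowered uric acid concentration, in triplicate. Single-point screen at 10 µg/mL; compounds above 50% inhibition were then run over a wide concentration range to derive IC₅₀.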

[2] = biological target: T1, Xanthine dehydrogenase/oxidase; assay: Inhibition of bovine xanthine oxidase assessed as reduction in uric acid formation at 10 ug/ml using xanthine as substrate preincubated for 15 mins followed by substrate addition by spectrophotometric analysis; conditions: cattle; summary of the method: as §1
[3] = biological target: T1, Xanthine dehydrogenase/oxidase; assay: Mixed-type inhibition of bovine xanthine oxidase assessed as reduction in uric acid formation using xanthine as substrate preincubated for 15 mins followed by substrate addition by spectrophotometry based Lineweaver-Burk plot analysis; conditions: cattle

SMILES	pIC50 [1]	also measured
CC(C)COc1ccc(-c2nc(-c3ccncc3)cn2O)cc1C#N	–	inhibition (INH) [2]: < 50%
CC(C)Oc1ccc(-c2nc(-c3ccncc3)cn2O)cc1C#N	5.32	IC50 [1]: 4.75 µM
CC(C)CCOc1ccc(-c2nc(-c3ccncc3)cn2O)cc1C#N	6.19	IC50 [1]: 0.64 µM; inhibition (INH) ([1]; cattle): Dose-dependent effect; inhibition (INH) [3]: Active
CCC(C)Oc1ccc(-c2nc(-c3cccnc3)cn2O)cc1C#N (configuration not stated)	–	inhibition (INH) [2]: < 50%
CCCCOc1ccc(-n2cc(-c3ccncc3)nn2)cc1C#N	4.68	–
N#Cc1cccc(-c2nc(-c3cccnc3)cn2O)c1	–	inhibition (INH) [2]: < 50%
N#Cc1cc(-n2cc(-c3ccncc3)nn2)ccc1OCc1ccccc1	4.35	–
CCCCCOc1ccc(-n2cc(-c3ccncc3)nn2)cc1C#N	4.79	–
COc1ccc(-c2nc(-c3cccnc3)cn2O)cc1C#N	–	inhibition (INH) [2]: < 50%
CCC(C)Oc1ccc(-c2nc(-c3ccncc3)cn2O)cc1C#N (configuration not stated)	5.36	IC50 [1]: 4.35 µM
CC(C)CCOc1ccc(-c2nc(-c3cccnc3)cn2O)cc1C#N	5.17	IC50 [1]: 6.73 µM
CC(C)Oc1ccc(-c2nc(-c3cccnc3)cn2O)cc1C#N	–	inhibition (INH) [2]: < 50%
CCC(C)Oc1ccc(-n2cc(-c3ccncc3)nn2)cc1C#N (configuration not stated)	4.74	–
COc1ccc(-c2nc(-c3ccncc3)cn2O)cc1C#N	4.81	IC50 [1]: 15.4 µM
N#Cc1cc(-n2cc(-c3ccncc3)nn2)ccc1OC1CCCC1	5.17	–
Cc1cc(-c2n[nH]c(-c3ccc(OCC4COC(C)(C)O4)c(C#N)c3)n2)ccn1 (configuration not stated)	7.22	–
N#Cc1cccc(-c2nc(-c3ccncc3)cn2O)c1	–	inhibition (INH) [2]: < 50%
C=CCOc1ccc(-c2nc(-c3ccncc3)cn2O)cc1C#N	–	inhibition (INH) [2]: < 50%
CC(C)CCOc1ccc(-n2cc(-c3ccncc3)nn2)cc1C#N	5.09	–
COc1ccc(COc2ccc(-n3cc(-c4ccncc4)nn3)cc2C#N)cc1	4.63	–
C=CCOc1ccc(-c2nc(-c3cccnc3)cn2O)cc1C#N	5.02	IC50 [1]: 9.62 µM
CC(C)Oc1ccc(-n2cc(-c3ccncc3)nn2)cc1C#N	4.6	–
N#Cc1cc(-c2n[nH]c(-c3ccncc3)n2)ccn1 [TOPIROXOSTAT]	–	IC50 [1]: 0.0048 µM

Continued, in another order:

pIC50 [1]	SMILES	also measured
4.99	CC(C)COc1ccc(-c2nc(-c3cccnc3)cn2O)cc1C#N	IC50 [1]: 10.3 µM
7.77	Cc1cc(-c2n[nH]c(-c3ccc(OCC(C)C)c(C#N)c3)n2)ccn1	–
8	CC(C)COc1ccc(-c2nnc(-c3ccnc(Cl)c3)[nH]2)cc1[N+](=O)[O-]	–
7.7	CCOC(=O)c1cc(-c2nnc(-c3ccnc(C)c3)[nH]2)ccc1OCC(C)C	–
7.51	COCCOCCOc1ccc(-c2nc(-c3ccnc(C)c3)n[nH]2)cc1C#N	–
7.62	COCOc1ccc(-c2nc(-c3ccnc(C)c3)n[nH]2)cc1C#N	–
7.59	CCCCOCCOCCOc1ccc(-c2nnc(-c3ccnc(C)c3)[nH]2)cc1C#N	–
7.4	Cc1cc(-c2n[nH]c(-c3ccc(OCCO)c(C#N)c3)n2)ccn1	–
5.23	CC(C)COc1ccc(-c2nc(-c3cccnc3)n[nH]2)cc1[N+](=O)[O-]	–
7.37	Cc1cc(-c2n[nH]c(-c3ccc(O)c(C#N)c3)n2)ccn1	–
7.68	Cc1cc(-c2nnc(-c3ccc(OCCOCCOCCCl)c(C#N)c3)[nH]2)ccn1	–
7.19	COCCOc1ccc(-c2nc(-c3ccnc(C)c3)n[nH]2)cc1C#N	–
6.96	Cc1cc(-c2nnc(-c3ccc(OCC(=O)O)c(C#N)c3)[nH]2)ccn1	–
7.62	COCCOCOc1ccc(-c2nc(-c3ccnc(C)c3)n[nH]2)cc1C#N	–
8	Cc1cc(-c2nc(-c3ccc(OCC(C)C)c([N+](=O)[O-])c3)n[nH]2)ccn1	–
